Screening data: PubChem, Sanford-Burnham Center for Chemical Genomics
TNAP act hi DEA – TNAP (human) activation, high acceptor; P05186; purified TNAP, CDP-star luminescence, 1 M DEA, 30 min; stronger effect = higher value; 0 = EDTA background, 1 = DMSO-only activity; activation factor at 20 µM; 200,000 tested, under 10 active; AID 1136;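 active = activation factor at least 2 at 20 µM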
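Control set: EDTA negative control, DMSO positive control / Assay system: human TNAP / Quantity: TNAP 1/800 final / Evaluation: TNAP activation factor scaled between EDTA and DMSO control wells / Measured by: luminescent substrate turnover signal / Compound dosing: one dose, 20 µM / Times: 30 min enzyme reaction at room temperature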
TNAP inh no acc – blocks human TNAP activity with no phosphate acceptor present; purified TNAP, CDP-star luminescence, 30 min; inhibition, % at 20 µM; P05186; 0.26% of 200,000 active;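 active = tissue-nonspecific alkaline phosphatase inhibition above about 50% at 20 µM in the single-dose screen, limit read from the data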;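 also: 0% = DMSO negative control and 100% = EDTA positive control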
TNAP inh hiacc – inhibitors of human TNAP at high phosphate acceptor concentration. AID 1135. P05186. 0.03% of 200,000 active. purified TNAP, CDP-star luminescence, 1 M DEA. inhibition, % at 20 µM;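 active = over 50% inhibition of tissue-nonspecific alkaline phosphatase at 20 µM in the single-dose screen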;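 also: plate controls were DMSO wells for no effect and EDTA-quenched wells as full inhibition for full effect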
PMI activator – increases human mannose-6-phosphate isomerase activity; P34949; purified human PMI, coupled resazurin fluorescence, 20 min; stronger effect = higher value; 1 = vehicle control, 0 substrate-free wells; activation factor at 20 µM; 0.005% of 190,000 active;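 active = activation factor of 2 or more at 20 µM, relative to plate controls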
Target sequence (P34949 whole entry, looked up): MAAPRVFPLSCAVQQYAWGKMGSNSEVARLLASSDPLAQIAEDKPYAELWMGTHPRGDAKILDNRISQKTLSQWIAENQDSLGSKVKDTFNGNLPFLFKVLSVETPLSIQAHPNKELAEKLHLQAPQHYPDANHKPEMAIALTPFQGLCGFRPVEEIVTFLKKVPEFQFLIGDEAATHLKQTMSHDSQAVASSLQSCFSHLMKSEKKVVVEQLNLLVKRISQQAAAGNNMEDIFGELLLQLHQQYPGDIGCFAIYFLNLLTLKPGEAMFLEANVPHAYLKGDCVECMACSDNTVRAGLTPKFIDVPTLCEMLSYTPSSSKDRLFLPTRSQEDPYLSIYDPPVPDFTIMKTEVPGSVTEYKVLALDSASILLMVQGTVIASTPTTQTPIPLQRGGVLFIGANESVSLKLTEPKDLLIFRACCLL
PMI act hi M6P – increases human PMI activity with near-saturating mannose 6-phosphate | 0.34% of 190,000 active | activation factor at 20 µM | AID 1216 | P34949 | coupled PMI enzyme assay, resazurin fluorescence, 20 min; stronger effect = higher value; 1 = untreated enzyme, 0 = substrate-free blank;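 active = activation factor of 2 or more at 20 µM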
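Test system: Human PMI in coupled enzyme assay | Input: 15 ng/mL PMI | Medium: HEPES-buffered pH 7.4 with magnesium and detergent | Compound: One concentration, 20 µM, in 1% DMSO | Incubation: Enzyme reaction with compound 20 min at room temperature | Detection: Diaphorase-driven resazurin-to-resorufin fluorescence, excitation 544, emission 590 nm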
* hit, by the source's call. In the library only some 0.64% were active in any assay of this set; here they are far more common.

For CCN1/C(=C/C(C)=C/c2sc3ccccc3[n+]2CC)Sc2ccccc21 the results were TNAP act hi DEA 0.6, TNAP inh no acc 59.3*, TNAP inh hiacc 43.5, PMI activator 0.8 and PMI act hi M6P 1.
`C=CCn1c(O)c(N=NC(=O)OC(C)(C)C)c2ccccc21` gave TNAP act hi DEA 1, TNAP inh no acc 2.1, TNAP inh hiacc 4.9, PMI activator 0.9 and PMI act hi M6P 1.
`O=C(NCCc1ccccc1)C(=O)Nc1ccc([N+](=O)[O-])cc1` gave TNAP act hi DEA 1, TNAP inh no acc -6.7, TNAP inh hiacc -3.6, PMI activator 1 and PMI act hi M6P 1.
C/C(=N\NC(=O)c1ccccc1O)C1C(=O)c2ccccc2C1=O was read as TNAP act hi DEA 0.9, TNAP inh no acc 59.8*, TNAP inh hiacc 12.2, PMI activator 1 and PMI act hi M6P 1.
Screening Cc1ccc(S(=O)(=O)N/N=C2\C(=O)C3(C)CCC2C3(C)C)cc1 (configuration not stated) returned TNAP act hi DEA 1.1, TNAP inh no acc -3.9, TNAP inh hiacc -5.5, PMI activator 1.8 and PMI act hi M6P 2.1*.
For Cc1c2cc(O)c(=O)cc-2oc2cc(O)c(O)cc12 the results were TNAP act hi DEA 0.8, TNAP inh no acc 57.4*, TNAP inh hiacc 17.9, PMI activator 0.5 and PMI act hi M6P 0.7.
For Cc1ccc2cc3c(N)c(C(=O)N4CCOCC4)sc3nc2c1 the results were TNAP act hi DEA 1.1, TNAP inh no acc -13.5, TNAP inh hiacc -6.7, PMI activator 1.2 and PMI act hi M6P 1.2.
Screening CC1=NN(c2ccc(C)cc2)C(=O)/C1=C\C=C\c1ccccc1 returned TNAP act hi DEA 1, TNAP inh no acc 5.3, TNAP inh hiacc 3.3, PMI activator 1 and PMI act hi M6P 1.1.
Screening C=CCN(CC=C)C(=O)c1ccc(OC2CCN(Cc3ccccn3)CC2)cc1 returned TNAP act hi DEA 1.1, TNAP inh no acc -9.5, TNAP inh hiacc -5.1, PMI activator 1 and PMI act hi M6P 1.1.
Screening O=C(O)c1c(-c2ccc(Cl)cc2)cn2ccccc12 returned TNAP act hi DEA 1.1, TNAP inh no acc 6.6, TNAP inh hiacc -5.1, PMI activator 1.1 and PMI act hi M6P 1.
Cc1ccc(N=Nc2c(=O)[nH]n3c(C)cc(C)nc23)cc1 was read as TNAP act hi DEA 0.9, TNAP inh no acc 27.2, TNAP inh hiacc 14.2, PMI activator 0.9 and PMI act hi M6P 0.8.
`COc1ccc(-n2nnnc2SCC(=O)c2ccc(O)c(O)c2)cc1` gave TNAP act hi DEA 0.8, TNAP inh no acc 75.6*, TNAP inh hiacc 17.5, PMI activator 0.7 and PMI act hi M6P 0.7.
Screening O=C(NNc1cccc(Cl)n1)c1cccnc1Cl returned TNAP act hi DEA 1, TNAP inh no acc -41.4, TNAP inh hiacc -0.3, PMI activator 1.1 and PMI act hi M6P 1.
For COc1ccc(CCN(Cc2cccs2)S(=O)(=O)c2ccc(S(=O)(=O)N(C)C3CCCCC3)cc2)cc1OC the results were TNAP act hi DEA 1, TNAP inh no acc -8.5, TNAP inh hiacc -4.7, PMI activator 0.9 and PMI act hi M6P 0.9.
CC1CCC/C(=N\Nc2ccc(Cl)c(C(=O)O)c2)C1 (configuration not stated) was read as TNAP act hi DEA 1, TNAP inh no acc -4.9, TNAP inh hiacc -0.7, PMI activator 1.7 and PMI act hi M6P 2.1*.
CC(=O)c1sc2nc(-c3cccs3)ccc2c1N was read as TNAP act hi DEA 1.1, TNAP inh no acc 12.4, TNAP inh hiacc -9.8, PMI activator 1.7 and PMI act hi M6P 2.1*.
Screening Cc1occc1-c1nnc(SCC(=O)N2CCCCC2)o1 returned TNAP act hi DEA 1, TNAP inh no acc -12.9, TNAP inh hiacc -3.8, PMI activator 1.1 and PMI act hi M6P 1.1.
COC(=O)/C(=N/Nc1ccccc1C)N1CCCc2ccccc21 was read as TNAP act hi DEA 1, TNAP inh no acc -13.5, TNAP inh hiacc 0.1, PMI activator 1.5 and PMI act hi M6P 2*.
Screening CC(=O)Nc1ccc(C(=S)NCCCO)cc1 returned TNAP act hi DEA 1, TNAP inh no acc -12.2, TNAP inh hiacc -3.8, PMI activator 1.1 and PMI act hi M6P 1.1.
Screening CCOC(=O)/C(=N/Nc1ccccc1)N1CCCc2ccccc21 returned TNAP act hi DEA 1, TNAP inh no acc -21.3, TNAP inh hiacc -3.2, PMI activator 1.5 and PMI act hi M6P 2.4*.
Cc1ccc(N=C2NC(=O)/C(=C/C=C/c3ccco3)S2)cc1 was read as TNAP act hi DEA 0.8, TNAP inh no acc 32.1, TNAP inh hiacc 15.0, PMI activator 1.5 and PMI act hi M6P 1.9.
For c1ccc(-c2cn3nc(-c4ccccc4)cnc3n2)cc1 the results were TNAP act hi DEA 1, TNAP inh no acc 13.5, TNAP inh hiacc -0.3, PMI activator 1.8 and PMI act hi M6P 2.6*.
Screening NC(=S)N/N=C/c1coc2c(ccc3ccccc32)c1=O returned TNAP act hi DEA 0.9, TNAP inh no acc -25.4, TNAP inh hiacc 5.6, PMI activator 1 and PMI act hi M6P 0.9.
Screening O=C(c1cccnc1)n1nc(-c2ccco2)nc1NCc1cccs1 returned TNAP act hi DEA 1, TNAP inh no acc 63.3*, TNAP inh hiacc -1.9, PMI activator 1.1 and PMI act hi M6P 1.
For Cc1cccc(N/N=C/c2ccccc2O)c1 the results were TNAP act hi DEA 1.1, TNAP inh no acc 8.8, TNAP inh hiacc -6.1, PMI activator 1.7 and PMI act hi M6P 2.8*.
For O=c1/c(=C/c2cccc3ccccc23)sc2ncnn12 the results were TNAP act hi DEA 1, TNAP inh no acc 16.5, TNAP inh hiacc -3.7, PMI activator 1 and PMI act hi M6P 1.
Screening COC(=O)CNc1nc(Cl)nc(Nc2ccc(C)cc2)n1 returned TNAP act hi DEA 1, TNAP inh no acc -14.5, TNAP inh hiacc -1.4, PMI activator 1.1 and PMI act hi M6P 0.9.
Screening c1ccc2c(c1)CCCN2Cc1nnnn1CC1CCCO1 (configuration not stated) returned TNAP act hi DEA 1, TNAP inh no acc -9.3, TNAP inh hiacc 1.4, PMI activator 1.5 and PMI act hi M6P 2.1*.
`CN=c1scc(-c2ccc([N+](=O)[O-])cc2)n1/N=C/c1ccco1` gave TNAP act hi DEA 0.9, TNAP inh no acc 3.7, TNAP inh hiacc 11.5, PMI activator 1.3 and PMI act hi M6P 1.1.
CCN(CC)S(=O)(=O)c1ccc(C(=O)OCn2c(SC)nnc(C)c2=O)cc1 was read as TNAP act hi DEA 1, TNAP inh no acc -1.9, TNAP inh hiacc -0.9, PMI activator 0.9 and PMI act hi M6P 0.9.
`CCOCCCNC(=O)C(c1ccccc1)N(Cc1ccc2c(c1)OCO2)C(=O)c1ccccc1O` (configuration not stated) gave TNAP act hi DEA 1.1, TNAP inh no acc -7.5, TNAP inh hiacc -5.5, PMI activator 1.1 and PMI act hi M6P 1.
